Six molecules from ChEMBL document CHEMBL4425113, “Chromenopyrazole, a Versatile Cannabinoid Scaffold with in Vivo Activity in a Model of Multiple Sclerosis” (J Med Chem, 2016) can be followed below.

The source made the active and inactive calls. No cut-off for these calls is given here.

A short description of data set [1]: Binding affinity to PDEA modified AGP (unknown origin) at 40 uM by surface plasmon resonance method. To be noted: human, isolated protein. It counts as ADME.
For data set [2], the target named is T1, Cannabinoid receptor 2 (Homo sapiens, UniProt P34972). The experiment in a line: Agonist activity at human CB2 receptor expressed in HEK293 cell membranes assessed as inhibition of forskolin-stimulated cAMP accumulation after 60 mins by HTRF assay. It counts as functional, cell-based.
The species entered for data set [3] is Homo sapiens. The data set is described as follows: Selectivity ratio of Ki for human CB1 receptor to Ki for human CB2 receptor. An outline of the steps:
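Membranes from cells transfected with hCB1 (8 μg/well; Tris 50 mM, MgCl2 5 mM, EDTA 2.5 mM, BSA 0.5 mg/mL, pH 7.4) or hCB2 (4 μg/well; EGTA 2.5 mM, BSA 1 mg/mL, pH 7.5); [3H]CP55940, 90 min at 30 °C. […] Nonspecific binding 10 μM WIN55212-2; GF/C filtration, scintillation; ≥3 experiments in triplicate.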

The target in data set [4] is T1, Cannabinoid receptor 2. The data set is described as follows: Agonist activity at human CB2 receptor expressed in HEK293 cell membranes assessed as induction of [35S]-GTPgammaS binding after 60 mins by liquid scintillation spectrometric method. The data set is classed as functional. Background: Binding of GTPγS marks nucleotide exchange on a G protein.
The target in data set [5] is T1, Cannabinoid receptor 2. The experiment in a line: Agonist activity at human CB2 receptor expressed in HEK293 cell membranes assessed as inhibition of forskolin-stimulated cAMP accumulation at 1 uM after 60 mins by HTRF assay. It counts as functional, cell-based. In outline:
(§1)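 HEK293 cells stably expressing hCB2, 5.000 cells/well, forskolin-stimulated; Lance-Ultra TR-FRET cAMP kit, 60 min room temperature with HTRF reagents; 665/620 nm ratio converted to cAMP via standard curve; forskolin level set to 100%.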

Data set [6] has as its target T2, Cannabinoid receptor 1 (Homo sapiens, UniProt P21554). The data set is described as follows: Agonist activity at human CB1 receptor expressed in HEK293 cell membranes assessed as induction of [35S]-GTPgammaS binding after 60 mins by liquid scintillation spectrometric method. It counts as functional.
The target in data set [7] is T1, Cannabinoid receptor 2. The data set is described as follows: Agonist activity at human CB2 receptor expressed in HEK293 cell membranes assessed as inhibition of forskolin-stimulated cAMP accumulation at 200 nM after 60 mins by HTRF assay. It counts as functional, cell-based. In outline:
as §1
On the technique in general: Cyclic AMP is a second messenger, typically raised through Gs and lowered through Gi signalling.

Data set [8] has as its target T1, Cannabinoid receptor 2. The experiment in a line: Displacement of [3H]-CP55940 from human CB2 receptor expressed in HEK293 cell membranes after 90 mins by liquid scintillation counting method.
The target of data set [9] is T2, Cannabinoid receptor 1. The data set is described as follows: biochemical. The data set is classed as cell-based, HEK293.
The target of data set [10] is T1, Cannabinoid receptor 2. The experiment in a line: Antagonist activity at human CB2 receptor expressed in HEK293 cell membranes assessed as inhibition of CP55940-mediated suppression of forskolin-stimulated cAMP accumulation at 200 nM after 60 mins by HTRF assay. It counts as functional, cell-based.
For data set [11], the target named is T1, Cannabinoid receptor 2. The experiment in a line: Antagonist activity at human CB2 receptor expressed in HEK293 cell membranes assessed as inhibition of CP55940-mediated suppression of forskolin-stimulated cAMP accumulation at 1 uM after 60 mins by HTRF assay. The data set is classed as functional, cell-based.
Data set [12] addresses T1, Cannabinoid receptor 2. The data set is described as follows: Partial agonist activity at human CB2 receptor expressed in HEK293 cell membranes assessed as inhibition of forskolin-stimulated cAMP accumulation at 200 nM after 60 mins by HTRF assay. The data set is classed as functional, cell-based. An outline of the steps:
as §1

The species named for data set [13] is Homo sapiens. The experiment in a line: Selectivity ratio of Ki for human CB2 receptor to Ki for human CB1 receptor.
For data set [14], the target named is T1, Cannabinoid receptor 2. The experiment in a line: Partial agonist activity at human CB2 receptor expressed in HEK293 cell membranes assessed as inhibition of forskolin-stimulated cAMP accumulation at 1 uM after 60 mins by HTRF assay. It counts as functional, cell-based. An outline of the steps:
as §1

A further data set concerns Mus musculus. The data set is described as follows: Antiinflammatory activity in TMEV-induced SJL/J mouse demyelinating disease model assessed as reduction of microglial activation by measuring […] in Iba-1 expression at 5 mg/kg, ip administered for 7 days by fluorescence assay. It counts as functional, organism-based. In outline:
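Female SJL/J mice, 12 weeks, inoculated intracerebrally (right hemisphere) with TMEV DA strain; sham get vehicle. Compound 5 mg/kg i.p. daily for 7 days, vehicle 10% DMSO in PBS. Perfused brains PFA-fixed; sections stained anti-Iba1 (1:1,000) plus Alexa secondary; confocal fluorescence intensity, 6 sections/animal, ≥5 animals/group; Kruskal–Wallis test.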

T2 sequence (P21554 whole entry): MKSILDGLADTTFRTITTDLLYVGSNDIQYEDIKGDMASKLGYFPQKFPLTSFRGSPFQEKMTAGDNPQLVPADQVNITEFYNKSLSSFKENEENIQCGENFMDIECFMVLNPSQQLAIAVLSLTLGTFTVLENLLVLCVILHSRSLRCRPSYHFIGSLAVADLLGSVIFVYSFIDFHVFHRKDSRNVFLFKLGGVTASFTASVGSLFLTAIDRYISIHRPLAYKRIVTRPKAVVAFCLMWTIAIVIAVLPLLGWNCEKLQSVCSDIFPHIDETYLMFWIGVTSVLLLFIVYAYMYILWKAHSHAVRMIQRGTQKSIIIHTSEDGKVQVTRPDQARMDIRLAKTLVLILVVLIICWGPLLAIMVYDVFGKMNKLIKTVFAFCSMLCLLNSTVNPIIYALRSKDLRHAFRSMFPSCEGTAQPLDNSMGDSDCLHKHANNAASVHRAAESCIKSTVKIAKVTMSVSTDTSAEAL
T1 sequence (P34972 whole entry): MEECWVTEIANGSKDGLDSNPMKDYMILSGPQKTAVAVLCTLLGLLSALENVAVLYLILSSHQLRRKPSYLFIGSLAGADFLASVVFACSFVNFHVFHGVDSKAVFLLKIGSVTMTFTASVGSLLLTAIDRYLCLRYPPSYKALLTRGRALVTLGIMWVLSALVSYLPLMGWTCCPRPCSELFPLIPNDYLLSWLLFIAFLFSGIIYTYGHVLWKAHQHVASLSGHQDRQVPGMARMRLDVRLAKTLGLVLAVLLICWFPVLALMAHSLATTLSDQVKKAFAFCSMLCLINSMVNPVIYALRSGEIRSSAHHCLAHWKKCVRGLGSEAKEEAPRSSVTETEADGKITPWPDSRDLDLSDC

The Emax is the size of the effect at its maximum, as opposed to the concentration needed. Usually IC50 stands for the concentration needed to halve the response being measured. A word on the EC50: it is the concentration that produces a half-maximal response. A word on the Ki: it is the equilibrium dissociation constant of an inhibitor or competing ligand from its target. A higher Ki goes with lower affinity. On to `CCCCCCC(C)(C)c1cc(O)c2c(c1)OC(C)(C)c1cnoc1-2`, for which the PB entry in data set [1] is “Active”. Moreover, the values for the Emax at Cannabinoid receptor 2 [2] and on Cannabinoid receptor 2 [4] were 98% and 114%, respectively. Besides, on Cannabinoid receptor 2 [2], the IC50 was determined as 134 nM. Also, in the data set listed under Homo sapiens [3], the Ratio Ki was found to be 2.9. Further, the inhibition entry on Cannabinoid receptor 2 [5] and at Cannabinoid receptor 2 [7] was “Active” throughout. The EC50 at Cannabinoid receptor 1 [6] stood at 15.8 nM. In addition, the values for the Ki on Cannabinoid receptor 2 [8] and on Cannabinoid receptor 1 [9] were 5.3 nM and 15.4 nM, respectively.

For `CCCCCCC(C)(C)c1cc(OCCO)c2c(c1)OC(C)(C)c1cn(C)nc1-2`, the inhibition entry at Cannabinoid receptor 2 [10] is “inactive”. The Ratio Ki in the data set filed under Homo sapiens [3] worked out at 27.2. The Ki on Cannabinoid receptor 2 [8] stood at 39.8 nM; at Cannabinoid receptor 1 [9] it was 1090 nM.

On to `CCCCCCC(C)(C)c1cc(OCCCO)c2c(c1)OC(C)(C)c1cn(CC)nc1-2`, for which, in the data set filed under Homo sapiens [3], the Ratio Ki was over 411. In addition, on Cannabinoid receptor 2 [11], the inhibition result is “Active”. Further, the Ki at Cannabinoid receptor 2 [8] was 97.4 nM; on Cannabinoid receptor 1 [9], over 40000 nM.

Turning to `CCCCCCC(C)(C)c1cc(OCc2ccccc2)c2c(c1)OC(C)(C)c1cn[nH]c1-2`, the inhibition entry on Cannabinoid receptor 2 [12] and at Cannabinoid receptor 2 [14] was “Active” each time. For the same molecule, the Ratio Ki in the data set listed under Homo sapiens [13] stood at 4.2. Besides, the EC50 on Cannabinoid receptor 1 [6] amounted to 191 nM. In addition, the Ki on Cannabinoid receptor 2 [8] came to 93.3 nM; at Cannabinoid receptor 1 [9] it was 22.4 nM.

As to `CCCCCCC(C)(C)c1cc(OC)c2c(c1)OC(C)(C)c1cnoc1-2`, in data set [1], the PB result is recorded as “Active”. Moreover, the outcome in the data set with Mus musculus was Active. For the same molecule, the values for the Emax on Cannabinoid receptor 2 [2] and on Cannabinoid receptor 2 [4] were 101% and 98%, respectively. Also, on Cannabinoid receptor 2 [2], the IC50 amounted to 4.2 nM. In addition, the Ratio Ki in the data set listed under Homo sapiens [3] is over 3100. For the same molecule, the inhibition entry on Cannabinoid receptor 2 [5] and on Cannabinoid receptor 2 [7] was “Active” each time. Besides, the values for the Ki at Cannabinoid receptor 2 [8] and on Cannabinoid receptor 1 [9] were 12.8 nM and over 40000 nM, respectively.

For the molecule `CCCCCCC(C)(C)c1cc(OC)c2c(c1)OC(C)(C)c1cn(C)nc1-2`, the PB result in data set [1] is recorded as “Active”. In addition, the inhibition result on Cannabinoid receptor 2 [10] is “inactive”. The Ratio Ki in the data set filed under Homo sapiens [3] worked out at 62.6. In addition, the Ki came to 66.4 nM on Cannabinoid receptor 2 [8] and 4160 nM at Cannabinoid receptor 1 [9].
